Active and inactive are the calls of the source. The rule behind the calls is not given here.
Legend:
[1] = target: T1, Metabotropic glutamate receptor 5 (Rattus norvegicus, UniProt P31424); test: Displacement of [3H]MPEP from mGluR5 in Sprague-Dawley rat brain membrane after 60 mins by liquid scintillation counting; type: cell membranes
[2] = target: T1, Metabotropic glutamate receptor 5; test: Inverse agonist activity at rat mGluR5 expressed in HEK293A cells coexpressing Gqalpha assessed as inhibition of basal D-myo-inositol 1 production by ELISA
[3] = target: Metabotropic glutamate receptor 5 (Rattus norvegicus) (UniProt P31424); test: Inverse agonist activity at rat mGluR5 expressed in HEK293A cells coexpressing Gqalpha assessed as inhibition of quisqualic-induced D-myo-inositol 1 production by ELISA; type: functional, cell-based; details: HEK293-A
Procedure, shortened: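 IP₃ production was gauged indirectly by IP-One ELISA for IP₁ accumulation. Dose–response curves were run without agonist and in the presence of 1 μM quisqualic acid.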

Mus musculus [4] = test: Anxiolytic activity in ip dosed Swiss Webster mouse assessed as increase in locomotor activity administered as single dose 15 mins prior to testing by open-field test; type: functional, organism-based
Procedure, shortened: (§1)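 Open-field test in mice. Drugs were suspended in 2% ethanol/10% Tween 80/water (MTEP in saline) and given ip 15 min before testing. Locomotor activity and time in the center region were recorded. n = 10–12 per dose, means ± SEM. Each dose was compared with its within-group vehicle cohort by one-way ANOVA with Bonferroni post hoc test.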

Mus musculus [5] = test: Anxiolytic activity in ip dosed Swiss Webster mouse assessed as increase in time spent in the centre region administered as single dose 15 mins prior to testing by open-field test; type: functional, organism-based; procedure, shortened: as §1
Mus musculus [6] = test: Anxiolytic activity in ip dosed Swiss Webster mouse assessed as increase in time spent in light compartment administered as single dose 15 mins prior to testing by light-dark box test; type: functional, organism-based
Procedure, shortened: (§2)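 Light–dark box test in mice. Drugs were given ip 15 min pretest in a 2% ethanol, 10% Tween 80 and water suspension (MTEP in saline). Read-outs were the proportion of time in the light compartment and the number of light–dark transitions. n = 10–12 per dose, means ± SEM. One-way ANOVA with Bonferroni test against the within-group vehicle cohort.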

Mus musculus [7] = test: Anxiolytic activity in ip dosed Swiss Webster mouse assessed as increase in number of compartment transitions administered as single dose 15 mins prior to testing by light-dark box test; type: functional, organism-based; procedure, shortened: as §2
Mus musculus [8] = test: Anxiolytic activity in Swiss Webster mouse assessed as increase in locomotor activity at 10 mg/kg, ip administered as single dose 15 mins prior to testing by open-field test; type: functional, organism-based; set-up: dose 10 mg/kg; procedure, shortened: as §1
Mus musculus [9] = test: Anxiolytic activity in Swiss Webster mouse assessed as increase in time spent in the centre region at 10 mg/kg, ip administered as single dose 15 mins prior to testing by open-field test; type: functional, organism-based; set-up: dose 10 mg/kg; procedure, shortened: as §1
Mus musculus [10] = test: Anxiolytic activity in Swiss Webster mouse assessed as increase in time spent in light compartment at 10 mg/kg, ip administered as single dose 15 mins prior to testing by light-dark box test; type: functional, organism-based; set-up: dose 10 mg/kg; procedure, shortened: as §2
Mus musculus [11] = test: Anxiolytic activity in Swiss Webster mouse assessed as increase in number of compartment transitions at 10 mg/kg, ip administered as single dose 15 mins prior to testing by light-dark box test; type: functional, organism-based; set-up: dose 10 mg/kg; procedure, shortened: as §2

T1 sequence (P31424 whole entry): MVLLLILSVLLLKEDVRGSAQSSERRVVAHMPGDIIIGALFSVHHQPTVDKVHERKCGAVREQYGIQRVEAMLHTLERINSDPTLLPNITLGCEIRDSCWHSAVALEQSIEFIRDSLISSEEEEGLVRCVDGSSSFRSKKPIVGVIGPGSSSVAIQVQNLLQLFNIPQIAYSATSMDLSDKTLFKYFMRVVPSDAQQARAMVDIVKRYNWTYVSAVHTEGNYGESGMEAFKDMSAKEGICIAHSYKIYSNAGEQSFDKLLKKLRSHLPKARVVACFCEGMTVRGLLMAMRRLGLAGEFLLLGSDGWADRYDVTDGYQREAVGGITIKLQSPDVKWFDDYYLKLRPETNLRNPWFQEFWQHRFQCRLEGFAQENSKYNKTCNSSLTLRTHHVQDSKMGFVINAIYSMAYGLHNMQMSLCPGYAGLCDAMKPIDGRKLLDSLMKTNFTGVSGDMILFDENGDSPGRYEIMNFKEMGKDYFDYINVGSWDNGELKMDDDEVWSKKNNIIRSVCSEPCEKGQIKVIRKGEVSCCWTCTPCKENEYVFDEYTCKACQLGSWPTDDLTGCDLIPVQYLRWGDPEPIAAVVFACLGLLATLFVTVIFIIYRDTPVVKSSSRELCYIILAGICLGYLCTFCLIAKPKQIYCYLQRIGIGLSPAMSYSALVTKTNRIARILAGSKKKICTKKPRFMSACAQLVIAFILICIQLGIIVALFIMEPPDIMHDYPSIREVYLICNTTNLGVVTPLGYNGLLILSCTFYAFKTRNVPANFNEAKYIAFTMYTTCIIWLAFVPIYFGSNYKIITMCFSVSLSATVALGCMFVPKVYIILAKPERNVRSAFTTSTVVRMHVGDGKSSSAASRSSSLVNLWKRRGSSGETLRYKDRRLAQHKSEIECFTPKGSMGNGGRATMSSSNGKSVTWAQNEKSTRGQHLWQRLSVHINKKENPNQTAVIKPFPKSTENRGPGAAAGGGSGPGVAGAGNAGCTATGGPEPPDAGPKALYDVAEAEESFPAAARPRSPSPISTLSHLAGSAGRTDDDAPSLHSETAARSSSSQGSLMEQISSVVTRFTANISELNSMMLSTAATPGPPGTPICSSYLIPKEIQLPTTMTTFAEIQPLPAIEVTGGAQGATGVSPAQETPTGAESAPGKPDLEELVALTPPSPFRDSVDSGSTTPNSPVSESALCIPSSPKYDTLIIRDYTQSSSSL
Metabotropic glutamate receptor 5 (Rattus norvegicus), sequence (P31424 21-1203 limits assumed): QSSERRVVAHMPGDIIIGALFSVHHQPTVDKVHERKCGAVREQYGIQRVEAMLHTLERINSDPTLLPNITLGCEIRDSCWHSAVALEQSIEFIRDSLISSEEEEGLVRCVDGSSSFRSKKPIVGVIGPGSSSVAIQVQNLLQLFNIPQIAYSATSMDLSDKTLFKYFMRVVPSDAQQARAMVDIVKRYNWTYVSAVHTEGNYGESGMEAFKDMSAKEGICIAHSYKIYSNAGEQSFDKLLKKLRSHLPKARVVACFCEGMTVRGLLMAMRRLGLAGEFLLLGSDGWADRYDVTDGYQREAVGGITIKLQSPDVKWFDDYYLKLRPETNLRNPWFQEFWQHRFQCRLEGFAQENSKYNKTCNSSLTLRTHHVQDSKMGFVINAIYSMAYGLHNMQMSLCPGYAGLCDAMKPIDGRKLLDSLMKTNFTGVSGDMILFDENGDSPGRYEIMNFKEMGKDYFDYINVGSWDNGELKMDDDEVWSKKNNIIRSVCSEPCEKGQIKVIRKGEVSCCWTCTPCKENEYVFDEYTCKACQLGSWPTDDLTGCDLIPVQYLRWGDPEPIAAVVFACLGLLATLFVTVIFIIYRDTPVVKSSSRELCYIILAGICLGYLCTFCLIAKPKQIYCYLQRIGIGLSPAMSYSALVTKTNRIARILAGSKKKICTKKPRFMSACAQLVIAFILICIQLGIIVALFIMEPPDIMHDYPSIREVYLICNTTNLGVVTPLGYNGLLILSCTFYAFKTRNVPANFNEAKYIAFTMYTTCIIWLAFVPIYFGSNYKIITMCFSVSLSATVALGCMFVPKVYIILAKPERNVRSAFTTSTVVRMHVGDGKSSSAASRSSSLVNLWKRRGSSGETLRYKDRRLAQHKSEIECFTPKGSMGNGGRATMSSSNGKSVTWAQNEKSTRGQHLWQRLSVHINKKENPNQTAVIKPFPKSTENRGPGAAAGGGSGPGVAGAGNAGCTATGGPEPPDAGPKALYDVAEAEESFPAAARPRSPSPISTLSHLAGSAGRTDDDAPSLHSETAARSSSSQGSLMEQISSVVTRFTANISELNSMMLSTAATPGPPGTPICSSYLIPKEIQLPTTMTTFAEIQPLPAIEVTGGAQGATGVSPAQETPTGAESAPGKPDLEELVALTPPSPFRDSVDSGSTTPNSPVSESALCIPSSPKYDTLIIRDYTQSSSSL

N#Cc1cc(F)cc(C#Cc2cccc(F)n2)c1 gave a Ki [1] of 41 nM and an IC50 [2] of 80 nM.
N#Cc1cccc(C#Cc2cc(F)cc(C(N)=O)c2)n1 showed a Ki [1] greater than 10000 nM.
In the case of Cc1nc(C#Cc2cccnc2)cs1, the inhibition [3] is reported as “Dose-dependent effect”, the Activity (Mus musculus [4]) is reported as “Dose-dependent effect” and the Activity (Mus musculus [5]) is reported as “Dose-dependent effect”. For the same molecule, the Activity (Mus musculus [6]) was “Dose-dependent effect”, the Activity (Mus musculus [7]) was “Dose-dependent effect” and the Activity (Mus musculus [8]) was “Active”. The Activity (Mus musculus [9]) was “Active”, the Activity (Mus musculus [10]) was “Active” and the Activity (Mus musculus [11]) was “Active”.
COc1cccc(C#Cc2cccc(C#N)c2)n1 gave a Ki [1] of 200 nM and an IC50 [2] of 300 nM.
N#Cc1cccc(C#Cc2cccc(C(N)=O)c2)n1 gave a Ki [1] greater than 10000 nM.
For N#Cc1cncc(C#Cc2cccc(C#N)n2)c1, the Ki [1] was 52 nM and the IC50 [2] was 500 nM.
N#Cc1cccc(C#Cc2cccc(C#N)n2)c1 gave a Ki [1] of 8.2 nM and an IC50 [2] of 20 nM.
For N#Cc1cc(F)cc(C#Cc2cccc(CO)n2)c1, the Ki [1] was 7.5 nM and the IC50 [2] was 50 nM.
Molecule CC(=O)c1cccc(C#Cc2cc(F)cc(C#N)c2)n1 has a Ki [1] of 64 nM and an IC50 [2] of 240 nM.
With N#Cc1cccc(C#Cc2cccc(CO)n2)c1 the Ki [1] was 37 nM and the IC50 [2] was 30 nM.
CC(=O)c1cccc(C#Cc2cccc(C#N)c2)n1 showed a Ki [1] of 114 nM and an IC50 [2] of 300 nM.

From ChEMBL document CHEMBL2086345, “Metabotropic glutamate receptor 5 negative allosteric modulators as novel tools for in vivo investigation” (ACS Med Chem Lett, 2012)
